How the values were obtained:
MDA-MB-231 [1] = assay: Inhibition of human MDA-MB-231 cell migration after 4 days by scratch wound healing assay; assay type: functional, cell-based; details: MDA-MB-231, 96 h
Procedure, shortened: (§1)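 Wounds were scratched through confluent cell monolayers with a floating pin tool, then compounds were added at concentrations chosen to avoid cytotoxicity. Plates were incubated 4 days at 37°C, then fixed and stained. Fluorescence in the wound area quantified wound closure, and IC50 for inhibition of wound healing was reported.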

4T1 [2] = assay: Inhibition of cell migration of mouse 4T1 cells after 4 days by scratch wound healing assay; assay type: functional, cell-based; details: 4T1, 96 h; procedure, shortened: as §1
MDA-MB-231 [3] = assay: Cytotoxicity against human MDA-MB-231 cells; assay type: functional, cell-based
4T1 [4] = assay: Cytotoxicity against […] cells; assay type: functional, cell-based
[5] = Metabolic stability in mouse plasma assessed as half life; assay type: ADME, cell-free

SMILES: C/C1=C/[C@@H](C)CC/C=C/CC/C=C/C(=O)O[C@@H]1[C@H](C)C(=O)C[C@H](O)CC1CC(=O)NC(=O)C1
- IC50 (MDA-MB-231 [1]): 0.07 µM
- IC50 (4T1 [2]): > 0.33 µM
- IC50 (MDA-MB-231 [3]): 1 µM
- IC50 (4T1 [4]): 0.98 µM

SMILES: CO[C@@H](/C=C/CC/C=C/C(=O)O)[C@@H](O)[C@H](C)/C=C(\C)[C@H](O)[C@H](C)C(=O)CCCC1CC(=O)NC(=O)C1 [DORRIGOCIN A]
- IC50 (MDA-MB-231 [1]): > 100 µM
- IC50 (4T1 [2]): > 100 µM
- IC50 (MDA-MB-231 [3]): > 100 µM
- IC50 (4T1 [4]): > 100 µM

SMILES: C/C(=C\[C@@H](C)CC/C=C/CC/C=C/C(=O)O)[C@H](O)[C@H](C)C(=O)C[C@H](O)CC1CC(=O)NC(=O)C1
- IC50 (MDA-MB-231 [1]): > 100 µM
- IC50 (4T1 [2]): > 100 µM
- IC50 (MDA-MB-231 [3]): > 100 µM
- IC50 (4T1 [4]): > 100 µM

SMILES: C/C(=C\[C@@H](C)[C@H](O)C/C=C/CC/C=C/C(=O)O)[C@H](O)[C@H](C)C(=O)CCCC1CC(=O)NC(=O)C1
- IC50 (MDA-MB-231 [1]): > 100 µM
- IC50 (4T1 [2]): > 100 µM
- IC50 (MDA-MB-231 [3]): > 100 µM
- IC50 (4T1 [4]): > 100 µM

SMILES: CO[C@@H](/C=C/CC/C=C/C(=O)O)[C@@H](O)[C@H](C)/C=C(\C)[C@@H](O)[C@H](C)C(=O)CCCC1CC(=O)NC(=O)C1
- IC50 (MDA-MB-231 [1]): > 100 µM
- IC50 (4T1 [2]): > 100 µM
- IC50 (MDA-MB-231 [3]): > 100 µM
- IC50 (4T1 [4]): > 100 µM

SMILES: C/C1=C/[C@@H](C)[C@H](O)[C@@H](O)/C=C/CC/C=C/C(=O)O[C@@H]1[C@H](C)C(=O)CCCC1CC(=O)NC(=O)C1
- IC50 (MDA-MB-231 [1]): > 100 µM
- IC50 (4T1 [2]): > 100 µM
- IC50 (MDA-MB-231 [3]): > 100 µM
- IC50 (4T1 [4]): 44 µM

SMILES: C/C(=C\[C@H](C)C(=O)CCCC1CC(=O)NC(=O)C1)[C@H](O)[C@@H](C)[C@H](O)C/C=C/CC/C=C/C(=O)O
- IC50 (MDA-MB-231 [1]): > 100 µM
- IC50 (4T1 [2]): > 100 µM
- IC50 (MDA-MB-231 [3]): > 100 µM
- IC50 (4T1 [4]): > 100 µM

SMILES: C/C1=C/[C@@H](C)[C@H](O)[C@@H](O)/C=C/CC/C=C/C(=O)O[C@@H]1[C@H](C)C(=O)/C=C/CC1CC(=O)NC(=O)C1
- IC50 (MDA-MB-231 [1]): > 100 µM
- IC50 (4T1 [2]): > 100 µM
- IC50 (MDA-MB-231 [3]): 29 µM
- IC50 (4T1 [4]): 32 µM

SMILES: CO[C@@H](/C=C/CC/C=C/C(=O)O)[C@@H](O)[C@H](C)C(O)/C(C)=C/[C@H](C)C(=O)CCCC1CC(=O)NC(=O)C1 (stereo partly drawn)
- IC50 (MDA-MB-231 [1]): > 100 µM
- IC50 (4T1 [2]): > 100 µM
- IC50 (MDA-MB-231 [3]): > 100 µM
- IC50 (4T1 [4]): > 100 µM

SMILES: CO[C@H]1/C=C/CC/C=C/C(=O)O[C@H]([C@H](C)C(=O)C[C@H](O)CC2CC(=O)NC(=O)C2)/C(C)=C\[C@@H](C)[C@@H]1O
- IC50 (MDA-MB-231 [1]): 1.8 µM
- IC50 (4T1 [2]): 1.8 µM
- IC50 (MDA-MB-231 [3]): 5.2 µM
- IC50 (4T1 [4]): 5.3 µM

SMILES: CO[C@@H](/C=C/CC/C=C/C(=O)O)[C@@H](O)[C@H](C)/C=C(\C)[C@H](O)[C@H](C)C(=O)C[C@H](O)CC1CC(=O)NC(=O)C1
- IC50 (MDA-MB-231 [1]): > 100 µM
- IC50 (4T1 [2]): > 100 µM
- IC50 (MDA-MB-231 [3]): > 100 µM
- IC50 (4T1 [4]): 20 µM

SMILES: CO[C@H]1/C=C/CC/C=C/C(=O)O[C@H]([C@H](C)C(=O)CCCC2CC(=O)NC(=O)C2)/C(C)=C\[C@@H](C)[C@@H]1O [MIGRASTATIN]
- IC50 (MDA-MB-231 [1]): 17 µM
- IC50 (4T1 [2]): 14 µM
- IC50 (MDA-MB-231 [3]): 4.6 µM
- IC50 (4T1 [4]): 5.8 µM
- half-life [5]: 5 min

SMILES: C/C(=C\[C@@H](C)[C@H](O)[C@@H](O)/C=C/CC/C=C/C(=O)O)[C@H](O)[C@H](C)C(=O)CCCC1CC(=O)NC(=O)C1
- IC50 (MDA-MB-231 [1]): > 100 µM
- IC50 (4T1 [2]): > 100 µM
- IC50 (MDA-MB-231 [3]): > 100 µM
- IC50 (4T1 [4]): > 100 µM

SMILES: C/C1=C/[C@@H](C)C[C@@H](O)/C=C/CC/C=C/C(=O)O[C@@H]1[C@H](C)C(=O)C[C@H](O)CC1CC(=O)NC(=O)C1
- IC50 (MDA-MB-231 [1]): > 100 µM
- IC50 (4T1 [2]): > 100 µM
- IC50 (MDA-MB-231 [3]): 13 µM
- IC50 (4T1 [4]): 10 µM

SMILES: C/C1=C/[C@@H](C)[C@H](O)C/C=C/CC/C=C/C(=O)O[C@@H]1[C@H](C)C(=O)CCCC1CC(=O)NC(=O)C1
- IC50 (MDA-MB-231 [1]): > 100 µM
- IC50 (4T1 [2]): > 100 µM
- IC50 (MDA-MB-231 [3]): > 100 µM
- IC50 (4T1 [4]): > 100 µM

SMILES: C/C(=C\[C@@H](C)[C@H](O)[C@@H](O)/C=C/CC/C=C/C(=O)O)[C@@H](O)[C@H](C)C(=O)CCCC1CC(=O)NC(=O)C1
- IC50 (MDA-MB-231 [1]): > 100 µM
- IC50 (4T1 [2]): > 100 µM
- IC50 (MDA-MB-231 [3]): > 100 µM
- IC50 (4T1 [4]): > 100 µM

SMILES: CO[C@H]1/C=C/CC/C=C/C(=O)O[C@H]([C@H](C)C(=O)/C=C/CC2CC(=O)NC(=O)C2)/C(C)=C\[C@@H](C)[C@@H]1O
- IC50 (MDA-MB-231 [1]): > 100 µM
- IC50 (4T1 [2]): > 100 µM
- IC50 (MDA-MB-231 [3]): > 100 µM
- IC50 (4T1 [4]): > 100 µM

SMILES: C/C(=C\[C@H](C)C(=O)CCCC1CC(=O)NC(=O)C1)[C@H](O)[C@@H](C)[C@H](O)[C@@H](O)/C=C/CC/C=C/C(=O)O
- IC50 (MDA-MB-231 [1]): > 100 µM
- IC50 (4T1 [2]): > 100 µM
- IC50 (MDA-MB-231 [3]): > 100 µM
- IC50 (4T1 [4]): > 100 µM

SMILES: CO[C@@H](/C=C/CC/C=C/C(=O)O)[C@@H](O)[C@H](C)[C@@H](O)/C(C)=C/[C@H](C)C(=O)C[C@H](O)CC1CC(=O)NC(=O)C1
- IC50 (MDA-MB-231 [1]): > 100 µM
- IC50 (4T1 [2]): > 100 µM
- IC50 (MDA-MB-231 [3]): > 100 µM
- IC50 (4T1 [4]): > 100 µM

SMILES: C/C(=C\[C@@H](C)CC/C=C/CC/C=C/C(=O)O)[C@@H](O)[C@H](C)C(=O)C[C@H](O)CC1CC(=O)NC(=O)C1
- IC50 (MDA-MB-231 [1]): > 100 µM
- IC50 (4T1 [2]): > 100 µM
- IC50 (MDA-MB-231 [3]): > 100 µM
- IC50 (4T1 [4]): 81 µM

SMILES: C/C(=C\[C@@H](C)[C@H](O)C/C=C/CC/C=C/C(=O)O)[C@@H](O)[C@H](C)C(=O)CCCC1CC(=O)NC(=O)C1
- IC50 (MDA-MB-231 [1]): > 100 µM
- IC50 (4T1 [2]): > 100 µM
- IC50 (MDA-MB-231 [3]): > 100 µM
- IC50 (4T1 [4]): > 100 µM

SMILES: C/C1=C/[C@@H](C)[C@H](O)C/C=C/CC/C=C/C(=O)O[C@@H]1[C@H](C)C(=O)/C=C/CC1CC(=O)NC(=O)C1
- IC50 (MDA-MB-231 [1]): > 100 µM
- IC50 (4T1 [2]): > 100 µM
- IC50 (MDA-MB-231 [3]): > 100 µM
- IC50 (4T1 [4]): 8.5 µM

SMILES: C/C1=C/[C@@H](C)[C@H](O)C/C=C/CC/C=C/C(=O)O[C@@H]1[C@H](C)C(=O)C[C@H](O)CC1CC(=O)NC(=O)C1
- IC50 (MDA-MB-231 [1]): > 100 µM
- IC50 (4T1 [2]): > 100 µM
- IC50 (MDA-MB-231 [3]): > 100 µM
- IC50 (4T1 [4]): > 100 µM

Source: ChEMBL document CHEMBL1151782, “Evaluation of new migrastatin and dorrigocin congeners unveils cell migration inhibitors with dramatically improved potency” (Bioorg Med Chem Lett, 2008)
